PMC6744591 (Heliyon, 2019)

Assays:
[1] = tested on: alloxan induced diabetes rats; experiment: Blood glucose lowering in alloxan-induced diabetic rats; assay type: in vivo, Wister rats
In short: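 Alloxan at 150 mg/kg i.p. in normal saline given to Wistar rats (~190 g); rats above 120 mg/dl glucose after 5–7 days counted as diabetic. Rats fasted 12 h, water allowed, fasted throughout; 9 per group. […] Basal glucose taken first; tail-vein glucometer readings at set intervals, triplicate averages.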

[2] = Pharmacokinetics: plasma concentration of insulin in diabetic rats; assay type: in vivo; details: for Tmax: plasma insulin, HPLC-UV

insulin [Ins-solu]
decrease in blood glucose levels ([1]; fasted, oral, 40.0 I.U/kg, glucometer, % of initial level): 1–2% | maximum decrease in blood glucose levels ([1]; fasted, subcutaneous, 4.0 I.U/kg, at 4 h): > 60% | time for which decrease in blood glucose level was sustained ([1]; subcutaneous, 4.0 I.U/kg): over 4 h | Tmax ([2]; oral, 40 IU/kg): 3.0 h | AUC ([2]; subcutaneous, 4.0 IU/kg, over 12 h, linear trapezoidal rule, mean ± SD, n = 5): 342.56 ± 30.9 µg/mL/h | Tmax ([2]; subcutaneous, 4.0 IU/kg): 1.0 h
